# Experimental data of several laboratories.
# Protocols differ between the studies behind these lines.
# Target: Serine/threonine-protein kinase pim-3 (PIM3, Homo sapiens, UniProt Q86V86)
SMILES,observed,action,method,tested at,endpoint,value
CCN(CC)c1ccc(C2=NNC(=O)CC2C)cc1[N+](=O)[O-] (stereo not drawn),enzyme activity,inhibitor,,10 µM,remaining activity,96%
Cc1ccc(Nc2nccc(N(C)c3ccc4c(C)n(C)nc4c3)n2)cc1S(N)(=O)=O,enzyme activity,inhibitor,,0.5 µM,remaining activity,81.6%
Cc1ccc(C(=O)NCc2ccsc2)cc1C#Cc1cn(C(C)C)c2ncnc(N)c12,enzyme activity,inhibitor,,1 µM,activity vs control,85%
COc1cc(Cl)c(C(=O)N[C@@H](CN[C@H]2CC[C@@H](N)CC2)Cc2ccc(C#N)cc2)cc1-c1ccc(CN[C@H](C)c2ccc(C)cc2)o1,enzyme activity,inhibitor,,1 µM,remaining activity,84%
O=C(Nc1cnn(-c2csc(C(=O)NC3COC3)c2)c1)Nc1c(F)cccc1Cl,enzyme activity,inhibitor,,5 µM,remaining activity,73.9%
O=C1NC(=O)c2cc(Nc3ccc(F)cc3)c(Nc3ccc(F)cc3)cc21,cell-free assay,,,0.5 µM,remaining signal,105%
CNC(=O)c1cc(Oc2ccc(NC(=O)Nc3ccc(Cl)c(C(F)(F)F)c3)cc2)ccn1,enzyme activity,inhibitor,,0.3 µM,inhibition,-12%
COc1cc2c(N3CCN(C(=O)Nc4ccc(OC(C)C)cc4)CC3)ncnc2cc1OCCCN1CCCCC1,cell-free assay,,,0.5 µM,remaining signal,100%
CN(C)C(=O)Cn1cc(-c2nc([C@@](C)(c3ccc(-c4cnc(N)nc4)cc3)C3CC3)no2)cn1,cell-free assay,,competition with immobilised ligand,1 µM,remaining binding,96%
CCN(CC)CCNC(=O)c1c(C)[nH]c(/C=C2\C(=O)Nc3ccc(F)cc32)c1C,enzyme activity,inhibitor,,0.3 µM,inhibition,-17%
Cc1cc(NC(=O)c2cccc3cc(-c4cccc5[nH]nc(N)c45)ccc23)ccc1F,enzyme activity,inhibitor,,0.1 µM,activity vs control,113%
COc1cc(Nc2cnc(C#N)c(O[C@H](C)CN(C)C)n2)ncc1-c1cnn(C)c1,enzyme activity,inhibitor,radiometric,1 µM,remaining activity,58%
O=C(O)[C@@H]1[C@@H](Cn2nnc3ccccc3c2=O)CC[C@H]1C(=O)c1ccc(OCCC2CCOCC2)cc1,cell-free assay,,competition with immobilised ligand,1 µM,remaining binding,84%
CS(=O)(=O)Nc1cccc(-c2csc(NC(=O)CSc3nc4nccnc4c(=O)n3CCc3ccccc3)n2)c1,enzyme activity,inhibitor,,10 µM,inhibition,1%
Cc1noc([C@H]2C[C@@H](c3ccc(C(F)(F)F)cc3)CN(C(=O)N3CCS(=O)(=O)C3)C2)n1,cell-free assay,,competition with immobilised ligand,1 µM,remaining binding,91%
CCCS(=O)(=O)Nc1ccc(F)c(C(=O)c2c[nH]c3ncc(-c4ccc(Cl)cc4)cc23)c1F,enzyme activity,inhibitor,,1 µM,inhibition,< 10%
FC(F)(F)c1ccc2c(c1)nc(-c1cccnc1)n2C1CC1,cell-free assay,,competition with immobilised ligand,1 µM,remaining binding,100%
Cn1c(=O)n(-c2ccc(C(C)(C)C#N)cc2)c2c3cc(-c4cnc5ccccc5c4)ccc3ncc21,enzyme activity,inhibitor,,10 µM,remaining activity,87%
CC(=O)N1CCC(c2ccc(C(=O)NC3=NCCN3)cc2C(F)(F)F)CC1,cell-free assay,,competition with immobilised ligand,1 µM,remaining binding,100%
Cc1sc(C(=O)NC2COC2)cc1-n1cc(NC(=O)Nc2c(F)cccc2Cl)cn1,enzyme activity,inhibitor,,10 µM,remaining activity,129%
CC(C)(C)C(=O)c1sc(NC2CCCCC2)nc1N,enzyme activity,inhibitor,,10 µM,remaining activity,82%
CC1=C(C#N)C(c2ccc3c(c2)c(NC(=O)c2ccccc2C)nn3C)C(C#N)=C(C)N1,cell-free assay,,competition with immobilised ligand,1 µM,remaining binding,100%
CCCOc1ccc(OC)c(F)c1C(=O)c1ccc(C(=O)N[C@@H]2CNC[C@H]2NC(=O)c2ccc3[nH]ncc3c2)cc1,enzyme activity,inhibitor,,10 µM,remaining activity,97%
CCC(=O)N[C@H]1CC[C@@H](C(=O)N(C)c2ccc(-c3nc4ccccc4o3)cc2)C1,cell-free assay,,competition with immobilised ligand,1 µM,remaining binding,100%
COc1cc(/C=C/C(=O)CC(=O)/C=C/c2ccc(O)c(OC)c2)ccc1O,enzyme activity,inhibitor,,1 µM,activity vs control,12%
Cc1cc(C)c(-n2ccn3nc(-c4cccnc4)cc23)cc1NC(=O)c1cc(C#N)cc(S(F)(F)(F)(F)F)c1,cell-free assay,,competition with immobilised ligand,0.1 µM,remaining binding,83.1%
CC(C)(C)c1nc2c(s1)c1nc(N)ncc1c1ccc(NS(=O)(=O)c3c(F)cccc3F)c(F)c12,enzyme activity,inhibitor,radiometric,1 µM,remaining activity,105%
